# Reference: ChEMBL document CHEMBL1681754, “Synthesis, structure, molecular docking, and structure-activity relationship analysis of enamines: 3-aryl-4-alkylaminofuran-2(5H)-ones as potential antibacterials” (Bioorg Med Chem, 2011)
# Tested on: Bacillus subtilis
# Assay: Antimicrobial activity against Bacillus subtilis ATCC 6633 after 24 hrs by MTT assay
# Type: functional
# Conditions: ATCC 6633, 24 h
# Method in brief: (§1)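 MTT colorimetric broth microdilution in LB medium. Compounds serially diluted in sterile medium (50% v/v DMSO in PBS). Inoculum approx. 10⁵ cfu/mL, 37 °C for 24 h. Then 50 µL PBS with 2 mg/mL MTT added per well, 4–5 h at room temperature. After a further 12 h at room temperature, OD read at 550 nm to give MIC₅₀.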
row,Compound,MIC50 [µg/mL]
1,O=C1OCC(NCc2ccccc2)=C1c1cccc(Cl)c1,> 100
2,O=C1OCC(NNc2ccc([N+](=O)[O-])cc2)=C1c1ccccc1,15.6
3,COc1ccc(C2=C(N3CCOCC3)COC2=O)cc1OC,> 100
4,O=C1OCC(NCCN2CCOCC2)=C1c1ccc(Br)cc1,24.7
5,CN(C)C1=C(c2cccc(Br)c2)C(=O)OC1,> 100
6,CCCNC1=C(c2cccc(Cl)c2)C(=O)OC1,> 100
7,O=C1OCC(NCc2ccccc2)=C1c1ccc(Br)cc1,> 100
8,O=C1OCC(N2CCNCC2)=C1c1ccc(Br)cc1,78.5
9,CCCCNC1=C(c2ccc(OC)c(OC)c2)C(=O)OC1,> 100
10,O=C1OCC(N2CCCCC2)=C1c1ccc(Br)cc1,> 100
11,COc1ccc(C2=C(NC3CCCCC3)COC2=O)cc1OC,> 100
12,O=C1OCC(N2CCOCC2)=C1c1ccc(Br)cc1,91.8
13,COc1ccc(C2=C(N3CCCC3)COC2=O)cc1OC,> 100
14,COc1ccc(C2=C(NCCN3CCOCC3)COC2=O)cc1OC,> 100
15,COc1ccc(C2=C(NCc3ccccc3)COC2=O)cc1OC,> 100
16,O=C1OCC(N2CCCC2)=C1c1cccc(Cl)c1,87.4
17,O=C1OCC(N2CCCC2)=C1c1ccc(Br)cc1,50

# Tested on: Staphylococcus aureus
# Assay: Antimicrobial activity against Staphylococcus aureus ATCC 25923 after 24 hrs by MTT assay
# Type: functional
# Conditions: ATCC 25923, 24 h
# Method in brief: as §1
row,Compound,MIC50 [µg/mL]
1,O=C1OCC(NCc2ccccc2)=C1c1cccc(Cl)c1,25.3
2,O=C1OCC(NNc2ccc([N+](=O)[O-])cc2)=C1c1ccccc1,0.85
3,COc1ccc(C2=C(N3CCOCC3)COC2=O)cc1OC,> 100
4,O=C1OCC(NCCN2CCOCC2)=C1c1ccc(Br)cc1,9.7
5,CN(C)C1=C(c2cccc(Br)c2)C(=O)OC1,61.4
6,CCCNC1=C(c2cccc(Cl)c2)C(=O)OC1,52.4
7,O=C1OCC(NCc2ccccc2)=C1c1ccc(Br)cc1,57.6
8,O=C1OCC(N2CCNCC2)=C1c1ccc(Br)cc1,54.7
9,CCCCNC1=C(c2ccc(OC)c(OC)c2)C(=O)OC1,> 100
10,O=C1OCC(N2CCCCC2)=C1c1ccc(Br)cc1,21.8
11,COc1ccc(C2=C(NC3CCCCC3)COC2=O)cc1OC,> 100
12,O=C1OCC(N2CCOCC2)=C1c1ccc(Br)cc1,42.6
13,COc1ccc(C2=C(N3CCCC3)COC2=O)cc1OC,> 100
14,COc1ccc(C2=C(NCCN3CCOCC3)COC2=O)cc1OC,68.3
15,COc1ccc(C2=C(NCc3ccccc3)COC2=O)cc1OC,> 100
16,O=C1OCC(N2CCCC2)=C1c1cccc(Cl)c1,12.6
17,O=C1OCC(N2CCCC2)=C1c1ccc(Br)cc1,37.1

# Tested on: not listed separately
# Assay: Inhibition of Staphylococcus aureus tyrosyl-tRNA synthetase by aminoacylation assay
# Conditions: not given
# Method in brief: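 S. aureus TyrRS overexpressed in E. coli and purified (~98% by SDS–PAGE). Enzyme (0.2 nM) preincubated with a range of inhibitor concentrations for 10 min at room temperature, then prewarmed mix added at 37 °C. TCA-precipitated charged tRNA counted by scintillation; IC₅₀ is the concentration halving activity.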
row,Compound,IC50 [µM]
1,O=C1OCC(NCc2ccccc2)=C1c1cccc(Cl)c1,8.9
2,O=C1OCC(NNc2ccc([N+](=O)[O-])cc2)=C1c1ccccc1,0.24
3,O=C1OCC(NCCN2CCOCC2)=C1c1ccc(Br)cc1,3.3
4,O=C1OCC(N2CCCCC2)=C1c1ccc(Br)cc1,7.7
5,O=C1OCC(N2CCCC2)=C1c1cccc(Cl)c1,5.6

# Tested on: Candida albicans
# Assay: Antimicrobial activity against Candida albicans ATCC 10231 after 48 hrs by MTT assay
# Type: functional
# Conditions: ATCC 10231, 48 h
# Method in brief: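 Antifungal MTT colorimetric microdilution in RPMI-1640 medium. Compounds serially diluted in sterile medium (50% v/v DMSO in PBS). Inoculum approx. 10⁵ cfu/mL, plates at 27 °C for 48 h. Then PBS with 2 mg/mL MTT added, 4–5 h at room temperature. After a further 12 h, OD read at 550 nm to give MIC₅₀.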
row,Compound,MIC50 [µg/mL]
1,O=C1OCC(NCc2ccccc2)=C1c1cccc(Cl)c1,83.9
2,O=C1OCC(NNc2ccc([N+](=O)[O-])cc2)=C1c1ccccc1,13.1
3,COc1ccc(C2=C(N3CCOCC3)COC2=O)cc1OC,> 100
4,O=C1OCC(NCCN2CCOCC2)=C1c1ccc(Br)cc1,3.5
5,CN(C)C1=C(c2cccc(Br)c2)C(=O)OC1,> 100
6,CCCNC1=C(c2cccc(Cl)c2)C(=O)OC1,> 100
7,O=C1OCC(NCc2ccccc2)=C1c1ccc(Br)cc1,> 100
8,O=C1OCC(N2CCNCC2)=C1c1ccc(Br)cc1,77.4
9,CCCCNC1=C(c2ccc(OC)c(OC)c2)C(=O)OC1,> 100
10,O=C1OCC(N2CCCCC2)=C1c1ccc(Br)cc1,74.4
11,COc1ccc(C2=C(NC3CCCCC3)COC2=O)cc1OC,> 100
12,O=C1OCC(N2CCOCC2)=C1c1ccc(Br)cc1,89.7
13,COc1ccc(C2=C(N3CCCC3)COC2=O)cc1OC,> 100
14,COc1ccc(C2=C(NCCN3CCOCC3)COC2=O)cc1OC,> 100
15,COc1ccc(C2=C(NCc3ccccc3)COC2=O)cc1OC,> 100
16,O=C1OCC(N2CCCC2)=C1c1cccc(Cl)c1,71.2
17,O=C1OCC(N2CCCC2)=C1c1ccc(Br)cc1,49.8

# Tested on: Escherichia coli
# Assay: Antimicrobial activity against Escherichia coli ATCC 35218 after 24 hrs by MTT assay
# Type: functional
# Conditions: ATCC 35218, 24 h, read-out: MIC50
# Method in brief: as §1
row,Compound,MIC50 [µg/mL]
1,O=C1OCC(NCc2ccccc2)=C1c1cccc(Cl)c1,> 100
2,O=C1OCC(NNc2ccc([N+](=O)[O-])cc2)=C1c1ccccc1,> 100
3,COc1ccc(C2=C(N3CCOCC3)COC2=O)cc1OC,> 100
4,O=C1OCC(NCCN2CCOCC2)=C1c1ccc(Br)cc1,> 100
5,CN(C)C1=C(c2cccc(Br)c2)C(=O)OC1,> 100
6,CCCNC1=C(c2cccc(Cl)c2)C(=O)OC1,> 100
7,O=C1OCC(NCc2ccccc2)=C1c1ccc(Br)cc1,> 100
8,O=C1OCC(N2CCNCC2)=C1c1ccc(Br)cc1,> 100
9,CCCCNC1=C(c2ccc(OC)c(OC)c2)C(=O)OC1,> 100
10,O=C1OCC(N2CCCCC2)=C1c1ccc(Br)cc1,> 100
11,COc1ccc(C2=C(NC3CCCCC3)COC2=O)cc1OC,> 100
12,O=C1OCC(N2CCOCC2)=C1c1ccc(Br)cc1,> 100
13,COc1ccc(C2=C(N3CCCC3)COC2=O)cc1OC,> 100
14,COc1ccc(C2=C(NCCN3CCOCC3)COC2=O)cc1OC,> 100
15,COc1ccc(C2=C(NCc3ccccc3)COC2=O)cc1OC,> 100
16,O=C1OCC(N2CCCC2)=C1c1cccc(Cl)c1,> 100
17,O=C1OCC(N2CCCC2)=C1c1ccc(Br)cc1,> 100
